# Reference: PubChem BioAssay AID463141 (The Scripps Research Institute Molecular Screening Center, 2010)
# The campaign covered roughly 330,000 compounds. About 350 (0.11%) were called active.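 Rule for the calls: active = activation above the mean of all tested compounds plus 3 SD (cut at about 21% in these data); inactive = the rest.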 Many of the other results were omitted from the sample, so actives are more common in it than they were.
# Target: Caspase-3 (Homo sapiens) (UniProt P42574)
# Experiment: procaspase-3 enzyme activation – biochemical, absorbance, PC-3 D3A mutant, single concentration, primary screen (AID 463141);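 note: 0% = DMSO alone and 100% = DMSO wells spiked with extra 5 µM PC-3 D3A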
# Conditions: recombinant procaspase-3 D3A, Ac-DEVD-pNA absorbance 405 nm; at 8.5 µM; active compounds read high
# Outline: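 Assay system – Procaspase-3 D3A mutant, all three cleavage aspartates alanine · Controls – DMSO-only low control, 5 µM PC-3 D3A high control · Schedule – 1 h compound preincubation, 2 h substrate hydrolysis at 25 °C · Signal – 405 nm absorbance of p-nitroaniline, reads at 0 and 120 min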
# Sequence of Caspase-3 (Homo sapiens) (P42574 whole entry D9A/D28A/D175A): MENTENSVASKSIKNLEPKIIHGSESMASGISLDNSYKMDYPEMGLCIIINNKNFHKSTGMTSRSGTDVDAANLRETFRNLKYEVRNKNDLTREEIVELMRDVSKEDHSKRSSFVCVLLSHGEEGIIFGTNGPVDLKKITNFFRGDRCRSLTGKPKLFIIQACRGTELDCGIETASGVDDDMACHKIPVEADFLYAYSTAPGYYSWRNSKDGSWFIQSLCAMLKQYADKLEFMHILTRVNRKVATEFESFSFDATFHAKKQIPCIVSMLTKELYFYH
row,Compound,activation
1,CCn1c(SCC(=O)NC2=NCCS2)nnc1C(C)NC(=O)c1ccccc1F (stereo unspecified),2.41% (inactive)
2,Cc1ccc(C(=O)N2CCCC(c3ccccc3)=N2)cc1,3.86% (inactive)
3,CCc1ccc2oc(-c3ccc(N)cc3)nc2c1,5.03% (inactive)
4,COC(=O)Cc1cc(=O)oc2c(C)c(O)ccc12,22.9% (active)
5,Cc1cccc(NC(=O)c2cccc(C(=O)Nc3cccc(C)c3C)n2)c1C,-5.05% (inactive)
6,COc1ccc(-c2sc3ccc(OC)cc3c2C#Cc2ccccn2)cc1,21.3% (active)
7,COc1ccc2sc(-c3ccc(S(C)(=O)=O)cc3)c(C#Cc3cncn3C)c2c1,-7.99% (inactive)
8,COC(=O)[C@]1(S(=O)(=O)c2ccccc2)C[C@@H]2ON=C(c3ccc(OC)cc3)[C@@H]2C1,-6.69% (inactive)
9,COc1ccc(-c2onc3ccc(C(C)=O)cc23)cc1,103% (active)
10,CCOc1ccc2c(c1)cc(CN(C(=O)CC)C1CCCCC1)c1nnnn12,0.4% (inactive)
11,CCCc1cc(=O)oc2c(C)c(OCC(=O)Nc3ccccn3)ccc12,-8.09% (inactive)
12,Cc1ccc(C(=O)CN2C(=O)NC3(CCc4ccccc43)C2=O)c(C)c1 (stereo unspecified),6% (inactive)
13,COc1ccc2[nH]c3c(c2c1)CCN1C(=O)C(CC(=O)NCCc2ccccn2)C[C@H](C(=O)N2CCOCC2)[C@@]31C (stereo partly specified),0.02% (inactive)
14,Cc1ccc(S(=O)(=O)NNC(=S)NC(C)(C)C)cc1,9.08% (inactive)
15,c1cnc(N2CCN(c3ccc4ccccc4n3)CC2)nc1,2.75% (inactive)
16,O=C(NCCS(=O)(=O)c1ccc(Br)cc1)c1ccccc1Cl,3.23% (inactive)
17,COc1cc(/C=C/C(=O)OCC(=O)Nc2cccc(Oc3ccccc3)c2)ccc1O,-1.86% (inactive)
18,O=C(COC(=O)C1CC2CCCC(C1)C2=O)NC(=O)c1ccccc1 (stereo unspecified),-4.78% (inactive)
19,Cc1ccc(N(C(=O)C(F)(F)F)C(C(=O)NC2CCCCC2)c2ccncc2)cc1C (stereo unspecified),-2.69% (inactive)
20,CCCNc1ncnc2sc(C)c(C)c12,-0.52% (inactive)
21,COc1ccccc1N=C(C)C1=C(O)COC1=O,-3.88% (inactive)
22,COCc1c(C(=O)N/N=C\c2cccnc2)nnn1-c1nonc1N,0.8% (inactive)
23,COc1ccc2nc(Nc3nc4ccc(NC(C)=O)cc4s3)sc2c1,28.4% (active)
24,CCC(C)(C)NC(=O)c1cc([N+](=O)[O-])ccc1N1CCCCC1,-7.67% (inactive)
25,O=P(c1cccs1)(c1cccs1)c1cccs1,-8.39% (inactive)
26,Oc1ccc(-c2onc3ccc(Cl)cc23)cc1,-12.8% (inactive)
